The test system of assay [1] is KB 3-1. Nature of the assay: Concentration required to kill human epidermoid KB-3-1 cell lines containing very low levels of P-glycoprotein after 3 days of continuous exposure. The settings on record: KB 3-1, 72 h. The class given is functional, cell-based. The method in brief:
(§1)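 KB-3-1, KB85 and KBV1 cells were plated at densities set to reach 60–90% confluence at analysis. Compounds were serially diluted in medium as 2× stocks and added in duplicate. After 3 days of incubation, cell survival was read by SRB assay and reported as IC50.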

Assay [2] deals with KB85 (Homo sapiens). Nature of the assay: Concentration required to kill human epidermoid KB85 cell lines containing moderate levels of P-glycoprotein after 3 days of continuous exposure. The settings on record: KB85, 72 h.
In assay [3] the test system is KB. The assay is described as follows: Concentration required to kill 50% of human epidermoid KBV1 cell lines containing very high levels of P-glycoprotein after 3 days of continuous exposure. It is filed as functional, cell-based. The following applies: 72 h. The method in brief: as §1
In assay [4] the test system is Mus musculus. The assay is described as follows: Minimum effective dose against Lox melanoma human xenograft models in athymic mice. It is filed as functional. The gist of the method: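 Lox melanoma cells (1.5–7 × 10^6) were injected sc into athymic mice. At 80–100 mg tumour mass, animals were randomised into groups of 5 or 10 and dosed iv in saline. Tumour length and width were measured weekly, with mass = (L·W²)/2. Relative tumour growth and %T/C were calculated.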
Background: Xenograft models place foreign cells or tissue in a host animal.

The subject of assay [5] is Mus musculus. Nature of the assay: Minimum tolerated dose against Lox melanoma human xenograft models in athymic mice. The class given is functional.
The species entered for assay [6] is Bos taurus. The assay is described as follows: Percent inhibition of bovine microtubule-assisted protein (MAP) rich tubulin polymerisation at concentration of 0.3 uM. The class given is functional. The gist of the method: (§2)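 Bovine MAP-rich tubulin (final 1.5 mg/mL) was prepared in cold PEM buffer (80 mM NaPIPES pH 6.9, 1 mM MgCl2, 1 mM EGTA) with 1 mM GTP and spun at 12,000g for 10 min at 4 C. It was added to duplicate compound wells (final 0.3 µM); controls held 0.3% DMSO. A340 was read every minute for 60 min at 24 C.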

The species named for assay [7] is Bos taurus. The assay is described as follows: Percent inhibition of bovine microtubule-assisted protein (MAP) rich tubulin polymerisation at concentration of 0.3 uM; (result for 2). It is filed as functional. The gist of the method:
as §2

The species entered for assay [8] is Bos taurus. The assay is described as follows: Percent inhibition of bovine microtubule-assisted protein (MAP) rich tubulin polymerisation at concentration of 0.3 uM; Not applicable. The class given is functional. The method in brief: as §2
In assay [9] the test system is KB. Nature of the assay: Concentration required to kill human epidermoid KBV1 cell lines containing very high levels of P-glycoprotein after 3 days of continuous exposure. The class given is functional, cell-based. The settings on record: 72 h. The gist of the method:
as §1

This note sets out measurements from ChEMBL document CHEMBL1137922, “Synthesis and activity of novel analogs of hemiasterlin as inhibitors of tubulin polymerization: modification of the A segment” (Bioorg Med Chem Lett, 2004).

Structures are written as SMILES. Calls of active or inactive are those of the source. The calls are words filed in the database; no cut-off is given here.

In general, IC50 refers to the concentration that inhibits the measured activity by half. Read a high IC50 as a need for much substance. In general, Inhibition refers to the drop in the measured response relative to a control, in per cent. A higher Inhibition goes with strong suppression. Take `CN[C@H](C(=O)N[C@H](C(=O)N(C)[C@H](/C=C(\C)C(=O)O)C(C)C)C(C)(C)C)C(C)(C)c1ccc(C)c(C)c1`: the half-maximal inhibitory concentration (IC50) in assay [1] was 0.4 nM; in assay [2], 1.13 nM; in assay [3] it was 39 nM. The MED in [4] came to 0.2 mpk. Besides, the MTD in assay [5] is more than 1 mpk. For the same compound, the Inhibition in assay [6] and in [7] was 88% in each case.

On to `CN[C@H](C(=O)N[C@H](C(=O)N(C)[C@H](/C=C(\C)C(=O)O)C(C)C)C(C)(C)C)C(C)(C)c1cn(C)c2ccccc12` [HEMIASTERLIN], for which the figures for the IC50 in assay [1], in [2] and in assay [9] were 0.3 nM, 1 nM and 76 nM, respectively. In addition, the inhibition entry in assay [8] was “inactive”.
